Experimental data reported in article PMC4059610 (Cell, 2014).

Experiments:
WRC = conditions: ref Nakao et al., 2008, Tai et al., 2010 (PCDH10, PCDH19), Bernadskaya et al., 2012, Stavoe et al., 2012 (DCC), 2012 (ROBO1), Karpushev et al., 2011 (ENaC); cited from earlier work
WRC (2MBP-ΔWRC) = assay: MBP pull-down by immobilized 2MBP-ΔWRC; assay type: binding, human; conditions: data not shown
Procedure, shortened: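 Bait was immobilized 2MBP-ΔWRC, either wild type or the AW form (R106A/G110W in Abi2). It was mixed on affinity beads with a 5- to 10-fold excess of GST-tagged receptor cytoplasmic tails, purified by glutathione affinity chromatography with or without ion exchange and size exclusion. Beads were incubated and washed, then eluted with maltose. Retained proteins were seen on Coomassie-stained gels.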

WRC / Arp2/3 complex = assay: Arp2/3-mediated pyrene-actin assembly assay; assay type: biochemical; conditions: minimal WIRS peptide; 100 nM WRC217, Fig. 5A
endogenous WRC = assay: GST-PCDH10 CT pull-down of endogenous WRC from mouse brain lysate; assay type: binding; conditions: 100 μM WIRS peptide, Fig. 6A
Procedure, shortened: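 Immobilized GST-PCDH10 cytoplasmic tail was incubated with mouse brain lysate on glutathione affinity beads. Competitor was buffer or 100 μM WIRS peptide, either wild type or T8A/F9A mutant. Beads were washed and bound proteins eluted with reduced glutathione. Retained endogenous WRC was detected by Western blot.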

[1] = system: endogenous PCDH10/WRC interaction; assay: Co-immunoprecipitation of WRC; assay type: binding; conditions: 5 mM WIRS peptide, anti-WAVE1, mouse brain lysate, n = 7, p = 0.00003, Fig. 6B
[2] = system: 2MBP-ΔWRC / GST-hPCDH10 CT interaction; assay: Competition of 2MBP-ΔWRC pull-down of PCDH10 CT; assay type: binding, human; conditions: Fig. 1D
Procedure, shortened: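 Immobilized 2MBP-ΔWRC bait was mixed on affinity beads with a 5- to 10-fold excess of GST-tagged PCDH10 cytoplasmic tail prey, with wild-type WIRS peptide or T8A/F9A mutant peptide as competitor. After incubation and washing, bound proteins were eluted with maltose.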

DCC: netrin receptor
Previously shown interaction with the WRC, biochemical or genetic (WRC): previously shown to interact with the WRC biochemically or genetically

FAT2: protocadherin FAT2, WIRS motif only found in human, mouse and chicken
Binding to WRC in vitro using its WIRS motif (WRC (2MBP-ΔWRC)): binds the WRC in vitro using its WIRS motif

WIRS peptide: peptide containing the conserved sequence RSFSTFGKE of PCDH10 (WRC interacting receptor sequence)
Effect on Rac1 stimulation of WRC activity (WRC / Arp2/3 complex): had no effect on Rac1 stimulation | Blocking of GST-PCDH10 CT pull-down of endogenous WRC (endogenous WRC): completely blocked the interaction | Effect on co-immunoprecipitation of PCDH10 with WRC [1]: weakened | Blocking of PCDH10 CT binding to 2MBP-ΔWRC [2]: blocked this interaction
